Bioassay records from PubChem BioAssay.
aDG glyco up – alpha-DG glycosylation activation; Pro5-aDG cells, alpha-DG glycosylation AlphaScreen (IIH6); 0% Pro5, 100% B10-LARGE cell signal; activation, % at 10 µM; 0.22% of 360,000 active; AID 624168;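 active = activation of at least 8% versus controls, or a plate z-score of at least 8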;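 note: Pro5 are CHO cells carrying HIG-tagged alpha-DG that lacks glycosylation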
MPTP block – permeability transition pore inhibition. inhibition, % at 10 µM. isolated mouse mitochondria, Ca2+ swelling absorbance, 30 min. AID 602449. 1.4% of 360,000 active;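 active = inhibition of 50% or more, scaled per plate between neutral and stimulator controls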;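 note: 0% = DMSO wells given calcium and 100% = 1 mM EGTA wells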
proCasp3 act – activates human procaspase-3 | recombinant procaspase-3 D3A, Ac-DEVD-pNA absorbance 405 nm | activation, % at 8.5 µM | 0.11% of 330,000 active | AID 463141;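 active = activation above the mean of all tested compounds plus 3 SD, cut at about 21% in these data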;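 note: 0% = DMSO alone and 100% = DMSO wells spiked with extra 5 µM PC-3 D3A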
Target sequence (P42574 whole entry D9A/D28A/D175A): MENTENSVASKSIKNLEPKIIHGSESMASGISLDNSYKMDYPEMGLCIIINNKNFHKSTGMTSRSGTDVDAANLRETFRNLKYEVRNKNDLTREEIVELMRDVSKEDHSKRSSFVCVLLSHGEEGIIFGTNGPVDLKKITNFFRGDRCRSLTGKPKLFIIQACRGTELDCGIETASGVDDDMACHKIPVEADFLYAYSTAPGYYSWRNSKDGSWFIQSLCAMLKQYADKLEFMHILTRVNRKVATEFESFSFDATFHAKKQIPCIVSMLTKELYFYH
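Evaluation: percent activation relative to control range; Material: Procaspase-3 D3A mutant, all three cleavage aspartates alanine; Compound: single dose, 8.5 µM nominal compound, 0.8% DMSO; Replication: one well per compound; Signal: absorbance at 405 nm, 0 and 120 min; Schedule: 1 h preincubation plus 2 h reaction at 25 °C.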
procasp7 counter – counter-screen for procaspase-3 activators: activators of human procaspase-7; AID 463210; recombinant procaspase-7, Ac-DEVD-pNA absorbance 405 nm; D23A/D198A/D206A triple mutant, cannot self-cleave; scale: DMSO 0, 5 µM enzyme 100; 0.093% of 330,000 active; activation, % at 8.5 µM; P55210;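 active = percent activation above the screen-wide mean plus 3 SD, cut at about 25% in these data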
Target sequence (P55210 whole entry D23A/D198A/D206A): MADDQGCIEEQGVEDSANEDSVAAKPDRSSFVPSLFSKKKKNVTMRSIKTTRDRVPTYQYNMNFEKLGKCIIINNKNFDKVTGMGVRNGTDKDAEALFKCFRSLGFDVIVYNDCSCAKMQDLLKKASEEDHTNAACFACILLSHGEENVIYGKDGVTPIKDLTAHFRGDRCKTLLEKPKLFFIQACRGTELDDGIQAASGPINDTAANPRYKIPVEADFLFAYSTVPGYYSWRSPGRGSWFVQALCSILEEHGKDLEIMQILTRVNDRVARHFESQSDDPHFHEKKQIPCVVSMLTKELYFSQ
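Assay system: Uncleavable procaspase-7 mutant enzyme | Input: 2 µM procaspase-7 mutant as dispensed | Timing: 1 h compound preincubation, 2 h substrate cleavage, 25 °C | Repeats: One well per compound | Control set: DMSO wells as 0%, DMSO with 5 µM added PC-7 as 100% | Technique: Epi-absorbance of released pNA at 405 nm, two timepoints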
GRIN3A LBD mod – modulates the human NR3A ligand-binding domain | NR3A LBD differential scanning fluorimetry, Tm shift; 0% = protein alone, 100% = glycine-bound protein | 2.5% of 340,000 active | Tm shift relative to glycine control, % at 25 µM;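 active = melting temperature shift of at least 10% of the positive control shift, at one fixed dose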
Numbers without * were called inactive; x = not tested or not shown. Shown are actives, neighbours in structure and some others; about 3.7% of the full set was active somewhere.

SMILES	aDG glyco up	MPTP block	proCasp3 act	procasp7 counter	GRIN3A LBD mod
COc1ccc(-c2[nH]ncc2-c2ccc(Cl)cc2)c(O)c1	0	5	-2	-4	1
COc1ccc(S(=O)(=O)N2CCCCC2)cc1NC(=O)Cn1c(=O)cnc2ccccc21	0	0	0	1	12*
COc1ccc(NC(=O)c2ccc(NC(=O)CSc3nc(N)cc(=O)[nH]3)cc2)cc1	0	0	5	0	11*
O=C(Nc1cccc([N+](=O)[O-])c1)c1cccc(C(=O)Nc2cccc([N+](=O)[O-])c2)c1	0	19	0	8	-1
CN1c2ccsc2C(O)=C(C(=S)Nc2ccc(F)c(Cl)c2)S1(=O)=O	0	45	-24	-25	26*
COc1ccc(C(=O)NCc2cnn(C)c2)cc1OC1CCN(C(C)C)CC1	0	-1	8	8	0
Cc1ccc(NC(=O)c2ccc3snnc3c2)cc1	0	-2	-5	16	1
Cc1cc(C2(c3ccc(O)c(C)c3)OC(=O)c3ccccc32)ccc1O	0	-20	-8	4	-7
O=c1c2ccccc2oc2cc(Br)ccc12	0	-1	x	x	13*
CC1(C(=O)Nc2cnc3ccccc3c2)CCN1C(=O)CCc1ccccc1 (stereo unspecified)	0	0	x	x	x
Cc1cccc(N2CCN(CC(O)COCc3cccs3)CC2)c1C (stereo unspecified)	0	0	5	8	0
Cc1ccc(S(=O)(=O)ON2C(=O)c3ccccc3C2=O)c(C)c1	0	-7	-14	9	22*
O=C(CN1C(=O)S/C(=C\c2ccc(O)cc2)C1=O)c1ccccc1	-1	0	-19	-4	10*
O=[N+]([O-])c1ccc2[nH]c(=S)[nH]c2c1	0	-3	x	x	-9
C=Cc1ccc(CC2(C)C(=O)Nc3ccc(-c4cccnc4)cc32)cc1 (stereo unspecified)	1	0	x	x	x
Cc1cc2c(cc1C)CSC(c1ccccc1O)SC2	0	6	-8	-4	12*
O=C(c1c(Cl)cccc1Cl)N1CCN(c2ncccn2)CC1	0	0	2	5	-3
COCCN(C(=O)COC(=O)CCC1CCCCC1)c1c(N)n(Cc2ccccc2)c(=O)[nH]c1=O	0	-2	x	x	x
O=C(N/N=C/c1c[nH]c2ccc(Br)cc12)c1ccccn1	0	-4	-15	-3	10*
O=C(NCC1CCCO1)c1ccccc1NS(=O)(=O)c1cc([N+](=O)[O-])ccc1Cl (stereo unspecified)	0	3	0	4	-18
Cc1ccc2nc(NC(=O)c3ccc(Cl)s3)sc2c1	0	1	4	-3	20*
O=C1NC(=S)S/C1=C\c1coc2ccc(O)cc2c1=O	0	12	-16	-12	6
COc1ccc(C(C(=O)NC2CCCC2)n2c(CSCCOc3ccccc3)nc3ccccc32)cc1 (stereo unspecified)	0	0	x	x	x
COc1cc(Nc2ccccn2)cc(C(=O)Nc2cccc(C(F)(F)F)c2)c1	0	15	-3	-8	21*
COC(=O)c1c(NC(=O)COc2ccc(Cl)cc2)sc2c1CC(C)(C)NC2(C)C	-1	2	0	0	-3
SMILES	aDG glyco up	MPTP block	proCasp3 act	procasp7 counter	GRIN3A LBD mod
O=C(/C=C/c1ccc(Br)o1)NC(c1ccccc1)c1ccccc1	0	34	-1	-18	20*
Cc1cc(C)c(/C=C(\C#N)S(=O)(=O)c2ccccc2)[nH]1	0	2	0	0	1
COc1ccc(OC)c(/C=C/C(=O)N2C(=O)c3cccc(N)c3C2=O)c1	0	1	-4	-6	11*
O=C(CSc1nc2ccc(NC(=O)c3ccccc3C(=O)O)cc2s1)Nc1ccc(F)c([N+](=O)[O-])c1	0	-1	-6	-9	18*
Cc1ccc(C(=O)N/C(=C\c2ccc(-c3ccccc3[N+](=O)[O-])o2)C(=O)NCCN(C)C)cc1	1.9*	1	-7	-13	1
CC(/C=N/NC(=O)c1nnn(-c2nonc2N)c1C(C)C)=C\c1ccco1	0	-1	-2	5	19*
COc1cccc(C(=O)O[C@H]2[C@H](C)NS(=O)(=O)[C@H]3C[C@@H]4C=C[C@]23O4)c1	0	-1	-3	-7	0
O=C1N=c2ccccc2=C1c1sc(=S)n(CC2CCCO2)c1O (stereo unspecified)	1	0	5	6	15*
O=C(NCC1CCCCC1)c1ccc2nc([C@@H]3O[C@H](CO)[C@H](O)[C@H](O)[C@H]3O)[nH]c2c1	0	1	x	x	x
O=C(NCCCN1CCCC1=O)C1CCN(S(=O)(=O)c2ccc(Cl)cc2)CC1	0	0	0	10	0
O=C(N/N=C/c1ccc(O)cc1O)c1ccc(NC(=O)C2CCCCC2)cc1	0	-2	48*	9	23*
O=C(O)c1ccccc1C(=O)c1ccc2oc(=O)[nH]c2c1	0	0	x	x	2
O=C(c1ccc(C#CC2(O)CCCCC2)cc1)N1CCN(C(c2ccccc2)c2ccccc2)CC1	0	-3	3	8	12*
NC1=NC(=O)CC(C(=O)NCCc2ccccc2)S1 (stereo unspecified)	4	-3	-30	-20	10*
CC(C)=CCC[C@](C)(O)C1CC[C@]2(C)C1C(O)CC1[C@@]3(C)CCC(O)C(C)(C)C3C(O[C@@H]3OC(CO)C(O)C(O)C3O[C@@H]3OC(C)C(O)C(O)C3O)C[C@]12C (stereo partly specified)	0	0	4	11	10*
CC(=O)Nc1ccc(C(=O)Nc2ccc(S(=O)(=O)N3CCOCC3)cc2)cc1	0	-1	1	1	31*
CC(C)(C)NC(=O)/C(=C\C=C\c1ccccc1)NC(=O)c1ccc([N+](=O)[O-])cc1	0	9	5	0	15*
CN(C(=O)c1cccc(NC(=O)Cc2cccc(NC(=O)C3CCN(S(=O)(=O)c4cccc([N+](=O)[O-])c4)CC3)c2)c1)C1CC1	0	0	x	x	4
CCOc1ccc(NC(=S)Nc2cc(-c3ccccc3)[nH]n2)cc1	0	11	-4	-19	14*
Cc1cccc2sc(NC(=O)c3ccc(OCC4CCCO4)cc3)nc12 (stereo unspecified)	0	0	-1	8	-3
O=C(O)C1(C(=O)O)CCC2(CCCCC2)CC1	0	0	x	x	x
Cc1ccc(C)c(Nc2nc3c(S(=O)(=O)c4ccccc4)nnn3c3ccccc23)c1	0	48	16	1	0
CC(C)(C)c1nc(SCC(=O)c2ccccc2)c2ccccc2n1	1	0	-9	-14	3
Cc1cc(C(=O)OC(C(=O)Nc2ccc(C)c(Cl)c2)c2ccccc2)c(C)o1 (stereo unspecified)	0	17	-7	5	26*
Cc1ccc(NC(=O)C(OC(=O)c2ccccc2Cl)c2ccccc2)cc1Cl (stereo unspecified)	0	10	-7	1	19*
